Source: PubChem BioAssay
The sample as a whole holds a higher share of hits than the screen did.
MPTP block: blocks calcium-induced mitochondrial swelling | isolated mouse mitochondria, Ca2+ swelling absorbance, 30 min | inhibition, % at 10 µM | 1.4% of 360,000 active | AID 602449;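 active = inhibition of 50% or more, scaled per plate between neutral and stimulator controls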;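 also: 0% = DMSO wells given calcium and 100% = 1 mM EGTA wells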
DTT redox prof: compounds producing H2O2 with reducing agent – biochemical, NIH compound library profiling, artefact control for MLSCN library redox annotation, primary screen | DTT-dependent redox cycling H2O2, phenol red/HRP absorbance; 100% = 100 µM peroxide control, 0% = buffer | activation, % at 10 µM | 0.03% of 200,000 active | AID 878;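 active = activation of at least 50% relative to the plate's high and low controls in the primary single-dose screen; inactive = activation below 50%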;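 also: compound incubated with DTT at 0.8 mM final as the reducing agent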
Hep lipid drop: hepatic lipid droplet formation modulation; 0.4% of 240,000 active; inhibition, % at 6.5 µM; AML12 mouse hepatocytes, oleate lipid droplets, BODIPY imaging;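 active = lipid droplet intensity inhibited by at least 50%, with more than 500 cells counted; inconclusive = wells with under 300 cells, treated as cytotoxic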
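material = mouse AML12 hepatocyte cell line, fixed after treatment | also added = 100 µM oleic acid challenge | doses = compound at 6.5 µM only | schedule = overnight exposure | technique = Image-based BODIPY and DAPI two-channel analysis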
L major viab: inhibitors of Leishmania major promastigote growth; Leishmania major promastigotes, resazurin fluorescence viability; 9% of 200,000 active; inhibition, % at 10 µM; AID 1063; in the data active = inhibition above about 50%;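 also: promastigotes grown with compound for 44 hours at 28 °C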
T cruzi repl: T. cruzi replication inhibition. inhibition, % (concentration not given with the values). T. cruzi beta-gal in NIH3T3, luminescence, 90 h. 1.4% of 300,000 active;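 active = mean inhibition across valid replicates above about 55%, limit read from the data; inconclusive = mean below that limit but half or more replicates reach it; inactive = mean below it, under half of replicates reach it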;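 also: signal also drops with host cell toxicity which is not excluded here; 0% = plate median of DMSO wells and 100% = zero luminescence signal; higher percent means less beta-gal luminescence so fewer parasites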
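System: Mouse NIH/3T3 fibroblasts infected with β-gal-expressing T. cruzi Tulahuen C4 | Quantity: NIH/3T3 cells, 5,000 per well | Reagent: 5000 reporter trypomastigotes per well | Dosing: Compound pinned at 50 nL/well, DMSO | Schedule: 3 h host attachment, then at least 90 h co-culture | Detection: GalScreen luminescence, 60 min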
An asterisk follows results filed as active; ? = inconclusive; / = no result given.

SMILES	MPTP block	DTT redox prof	Hep lipid drop	L major viab	T cruzi repl
CCN(Cc1ccc(OC)c(F)c1)C(C)C(=O)Nc1ccc(S(=O)(=O)N2CCCC2)cc1 (configuration not stated)	-1	/	/	/	/
O=C(NCCn1cc(SCc2ccc(F)cc2)c2ccccc21)c1ccccc1F	2	1	-16	95*	29
COc1cc2c3c(c1)C1(C(=O)N3C(C)(C)C=C2C)C(C#N)=C(N)Oc2cc(O)ccc21 (configuration not stated)	1	-2	-3	67*	36
CC1CC(C)CN(C(=O)/C=C/c2ccc([N+](=O)[O-])s2)C1 (configuration not stated)	1	-1	1	98*	5
CCC(C)NCCCCOc1ccc(Cl)cc1C (configuration not stated)	1	0	-24	97*	9
Cc1ccc(S(=O)(=O)NCc2ccccn2)cc1C	0	/	0	/	-7
CNc1cncc(C(=O)O)c1	1	-1	-19	2	-15
Cc1c(Br)cc(C(=O)NCCCN2CCOCC2)c(C)c1C	1	0	3	61*	6
Cc1c(C(=O)NC(C)C)c(-c2ccccc2)nn1-c1ccccc1	0	-1	-14	-1	-2
CCCNS(=O)(=O)c1cc2c3c(c1)CCN3C(=O)CC2	-2	/	4	/	0
Cn1c(=O)c(C(=O)COC(=O)c2cc(-c3ccccc3)nc3ccccc23)c(N)n(Cc2ccccc2)c1=O	/	0	-5	100*	?
CCn1cc(CN2CCC(n3nccc3NC(=O)C(OC)c3ccccc3)CC2)cn1 (configuration not stated)	-2	/	14	/	3
Cc1cc(Cl)cc(C)c1OCCCCN1CCOCC1	0	0	18	100*	11
Cc1ccc(/C=C/C(=O)c2cc(Br)ccc2OC(=O)c2ccco2)cc1	4	2	-27	87*	-6
O=C(COc1ccccc1)NC1CCCc2ccccc21 (configuration not stated)	18	/	-14	51*	1
O=C(N/N=C(\c1ccccc1)c1ccccn1)c1ccccc1Cl	0	/	-10	/	62*
COc1ccc(Cc2nnc(N/N=C/c3ccc(O)cc3)[nH]c2=O)cc1OC	-1	0	9	98*	11
O=C(NC1CCCC1)C(c1ccccc1)N(Cc1ccc2c(c1)OCO2)C(=O)Cc1cccs1 (configuration not stated)	6	2	-2	82*	-18
COc1cc(/C=N/n2cnnc2)ccc1OCc1ccccc1	0	2	/	80*	51
Cc1ccc(NC(CNS(=O)(=O)c2ccc(Cl)cc2)c2ccccc2)cc1 (configuration not stated)	7	2	/	53*	37
C[C@@H]1CCCCO[C@H](CN(C)Cc2ccc(C(=O)O)cc2)[C@H](C)CN([C@@H](C)CO)C(=O)c2cc(NC(=O)Nc3ccc(C(F)(F)F)cc3)ccc2O1	0	/	/	/	/
Cc1cc(C)n(Cc2ccc(NC(=O)c3ccc(COc4ccccc4Br)cc3)cc2)n1	0	-1	/	56*	60*
CC(C)(C)c1ccc(S(=O)(=O)N2CCN(Cc3cc4c(cc3O)OCO4)CC2)cc1	-1	/	/	/	/
CNC(=O)[C@H]1O[C@@H](n2cnc3c(NCc4cccc(I)c4)ncnc32)[C@H](O)[C@@H]1O	4	/	/	/	/
COc1cc(C(=O)Nc2sc3c(c2C(=O)NCc2ccco2)CCCC3)cc(OC)c1OC	0	0	-12	-1	42
SMILES	MPTP block	DTT redox prof	Hep lipid drop	L major viab	T cruzi repl
CCc1nc(N2CCN(C(=O)c3ccco3)CC2)c2oc3ccccc3c2n1	1	0	/	83*	-6
CC(=O)Nc1ccc(S(=O)(=O)Nc2ccccc2N2CCOCC2)cc1	0	/	/	/	/
Nc1nc(SCn2nnc3ccccc3c2=O)n[nH]1	0	0	-3	-1	0
c1ccc(Cc2noc(CN3CCN(CCOc4ccccc4)CC3)n2)cc1	1	-1	-12	75*	57*
Cc1ccc(CNc2nc(N)c([N+](=O)[O-])c(NCc3ccccc3)n2)cc1	6	0	-3	70*	6
O=C(OCCNc1nc(-c2ccccc2)nc2ccccc12)c1ccncc1	5	-2	-1	72*	18
CCc1cccc(OCCCCNCCOC)c1	0	1	/	90*	11
Cc1c(N2CCCC2)cc2c(c1NC(=O)c1ccccc1Cl)C(C)(C)CC2(C)C	2	/	1	/	42
CCC(c1nc2ccccc2[nH]1)n1c(=O)c(-c2ccccc2)nc2ccccc21 (configuration not stated)	-2	/	/	/	/
NC(=O)C1(Nc2ccc(-c3ccc(Br)cc3)cc2)CCCC1	0	/	/	/	/
Cn1cnnc1SC1c2cccc3cccc(c23)C1NS(=O)(=O)c1ccc(Cl)cc1 (configuration not stated)	2	0	30	53*	7
COCCNC(=S)N(CCc1c(C)[nH]c2ccc(Cl)cc12)Cc1cccs1	1	0	0	53*	52
O=C(Nc1nnc([C@@H]2C[C@H](O)[C@@H](CO)O2)s1)Nc1ccccc1C(F)(F)F	0	/	/	/	/
COc1cc(Cl)c(CN2CCCC(CO)(Cc3cccc(Cl)c3)C2)cc1OC (configuration not stated)	1	/	-20	/	36
COc1ccc(NC(=S)NC2CCCCCC2)c(OC)c1	-1	/	-10	77*	-4
COc1cccc(CNc2ccc(S(N)(=O)=O)cc2)c1OCc1ccccc1F	14	0	-13	65*	3
O=C(NCCS(=O)(=O)NCc1ccc2c(c1)OCO2)c1ccccc1	-1	/	/	/	0
COCCOC(=O)C1=C(C)NC2=C(C(=O)CC(C)(C)C2)C1c1cccnc1 (configuration not stated)	2	1	16	64*	0
Cc1ccc(C(=O)Nc2cccc(C(F)(F)F)c2)cc1NC(=O)c1csc(-c2ccncc2)n1	-1	/	/	/	48
CCC(C)c1ccccc1OCCOCCN1CCCC1 (configuration not stated)	-1	0	-2	98*	32
Cc1nc2ccc(-c3nc4ccccc4o3)cc2[nH]1	0	2	/	72*	47
CCOC(=O)c1c(NC(=O)Cn2nc(C(F)F)cc2C(F)F)sc(C)c1C	1	-18	-8	-5	32
CN1CCN(c2ccc(-c3cccc(NC(=O)COc4ccc(Cl)cc4)c3)nn2)CC1	0	/	/	/	42
Cc1cc(-n2c(C)cc(C(=O)CCl)c2C)no1	0	0	8	101*	79*
CC(=O)n1cc([C@H]2C=C(C(=O)Nc3ccccc3)O[C@@H](OCCCCO)C2)c2ccccc21	-1	0	-4	54*	-6
O=[N+]([O-])c1ccc(C=NNc2ccccc2)cc1	46	/	/	/	/
C[C@]12c3[nH]c4ccc(Cl)cc4c3CCN1C(=O)[C@@H](CC(=O)NCCc1ccccn1)C[C@@H]2C(=O)N1CCCCC1	4	/	/	/	/
CCCCn1c(N)c(N(CC(C)C)C(=O)CCCSc2nncs2)c(=O)[nH]c1=O	-3	2	14	-8	-13
CC(=O)Nc1nc(SCC(=O)NCc2ccc(F)cc2)[nH]c(=O)c1NC(=O)c1cccs1	-1	-2	2	-9	-8
